SMILES strings stand for the structures. Calls of active or inactive are those of the source.

Data set [1] in a line: Intrinsic clearance in human liver microsomes at 1 uM after 5 to 40 mins by LC-MS/MS analysis in presence of NADPH. It is filed as ADME. Conditions: read-out: CLH. The method in brief:
(§1)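 Pooled liver microsomes (0.5 mg/ml) with compound at 1 μM in 0.1 M phosphate buffer pH 7.4. Reaction started with NADPH 1 mM. Sampled at 0, 5, 15 and 40 min in duplicate, quenched with acetonitrile containing warfarin, then LC-MS/MS.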
Background: Microsomes from liver hold many membrane-bound enzymes, among them those of drug oxidation.

The target of data set [2] is T1, Peroxisome proliferator-activated receptor alpha (Homo sapiens, UniProt Q07869).
T1 sequence (Q07869 whole entry): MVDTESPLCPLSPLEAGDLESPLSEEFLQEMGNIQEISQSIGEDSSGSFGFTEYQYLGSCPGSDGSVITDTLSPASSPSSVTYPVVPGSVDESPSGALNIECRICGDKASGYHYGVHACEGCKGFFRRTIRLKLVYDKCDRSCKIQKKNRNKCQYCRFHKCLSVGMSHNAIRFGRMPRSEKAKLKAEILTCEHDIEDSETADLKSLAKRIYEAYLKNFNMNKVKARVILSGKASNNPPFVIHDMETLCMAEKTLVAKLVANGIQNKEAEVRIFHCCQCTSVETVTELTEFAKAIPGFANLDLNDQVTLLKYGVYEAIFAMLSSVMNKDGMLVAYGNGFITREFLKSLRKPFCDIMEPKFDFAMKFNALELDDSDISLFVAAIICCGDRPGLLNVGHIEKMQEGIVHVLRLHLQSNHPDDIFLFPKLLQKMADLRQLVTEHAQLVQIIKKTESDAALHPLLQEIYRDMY
As to the kind of experiment: Agonist activity at PPARalpha (unknown origin). The procedure, abridged: (§2)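 Single agonist-mode profiling at ten concentrations against FXR, PPARα, PPARγ and RXRα, run as an outside screening service.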

The nature of data set [3]: Half life in human liver microsomes at 1 uM. The data set is classed as ADME. The procedure, abridged: as §1
The nature of data set [4]: Fraction unbound in human plasma at 10 uM after 4 hrs by rapid equilibrium dialysis method. The data set is classed as ADME, cell-free. The procedure, abridged:
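Rapid equilibrium dialysis of pooled human plasma from two male and two female non-smoking donors. Compound typically 10 μM final, dialysed against isotonic phosphate buffer pH 7.4 at 37 °C for 4 h with rapid rotation. Proteins precipitated with methanol containing warfarin internal standard, then both compartments analysed by LC-MS/MS.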

In another data set the target is T2, Bile acid receptor (Homo sapiens, UniProt Q96RI1).
T2 sequence (Q96RI1 whole entry): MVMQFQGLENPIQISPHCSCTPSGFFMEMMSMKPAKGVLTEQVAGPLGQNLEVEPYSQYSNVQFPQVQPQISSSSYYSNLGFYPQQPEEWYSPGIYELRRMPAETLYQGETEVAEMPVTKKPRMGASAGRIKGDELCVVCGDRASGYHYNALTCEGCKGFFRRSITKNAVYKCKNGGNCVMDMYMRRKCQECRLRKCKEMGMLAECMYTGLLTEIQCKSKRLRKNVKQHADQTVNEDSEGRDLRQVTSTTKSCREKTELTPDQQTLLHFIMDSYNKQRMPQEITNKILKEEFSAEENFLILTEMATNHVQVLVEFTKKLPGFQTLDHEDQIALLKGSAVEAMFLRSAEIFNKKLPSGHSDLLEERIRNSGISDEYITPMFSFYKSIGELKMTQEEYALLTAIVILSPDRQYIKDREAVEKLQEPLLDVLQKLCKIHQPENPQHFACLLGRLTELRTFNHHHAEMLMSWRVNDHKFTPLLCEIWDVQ
The data set is described as follows: Agonist activity at FXR (unknown origin). The procedure, abridged:
as §2

Data set [5] is described as follows: Kinetic aqueous solubility of the compound in PBS at pH 1.2 after 2 hrs by LC-Ms analysis. The data set is classed as physicochemical. Particulars: read-out: Kinetic_solubility. The method in brief: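 Kinetic solubility from a 10 mM DMSO stock diluted 1:100 (1% DMSO, maximum detectable 0.1 mM) into PBS pH 7.4 or HCl-adjusted PBS at about pH 1.2. Incubated at 37 °C for 2 h in sealed glass vials, centrifuged at 10000 x g, 37 °C, 20 min, then LC-MS/MS.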

In a further data set the target is T3, Lipoprotein lipase (Bos taurus, UniProt P11151).
T3 sequence (P11151 whole entry): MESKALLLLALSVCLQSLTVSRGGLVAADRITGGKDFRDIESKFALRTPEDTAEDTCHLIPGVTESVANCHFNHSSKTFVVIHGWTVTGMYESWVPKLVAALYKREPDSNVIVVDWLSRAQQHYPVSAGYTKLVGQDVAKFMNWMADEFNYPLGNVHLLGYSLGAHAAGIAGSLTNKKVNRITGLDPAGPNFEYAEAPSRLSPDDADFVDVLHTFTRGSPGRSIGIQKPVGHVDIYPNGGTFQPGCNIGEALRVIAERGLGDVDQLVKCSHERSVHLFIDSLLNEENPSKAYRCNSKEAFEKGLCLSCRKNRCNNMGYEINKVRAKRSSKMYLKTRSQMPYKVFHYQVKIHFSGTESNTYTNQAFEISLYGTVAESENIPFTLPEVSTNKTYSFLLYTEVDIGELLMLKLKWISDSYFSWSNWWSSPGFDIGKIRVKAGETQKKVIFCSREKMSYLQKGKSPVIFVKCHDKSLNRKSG
As to the kind of experiment: Induction of bovine LPL stabilization using intralipid as substrate preincubated for 10 mins with human recombinant ANGPTL4 followed by substrate addition measured after 45 mins relative to control. The procedure, abridged: (§3)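 Compound in DMSO in buffer (50 mM potassium phosphate pH 7.4, 0.15 M NaCl, 0.01% Triton X-100), with human ANGPTL4 N-terminal fragment (aa 26-184, 75 nM final) and bovine LPL (15 nM final). Preincubated 10 min at 25 °C with shaking. Stopped after 45 min with 2.5% Triton X-100, and NEFA measured enzymatically. Activity normalised between DMSO+LPL+ANGPTL4 (0%) and DMSO+LPL (100%).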

Data set [6] addresses T4, Lipoprotein lipase (Bos taurus) (UniProt P11151).
T4 sequence (whole entry): T3 sequence (P11151 whole entry)
The data set is described as follows: Induction of bovine LPL stabilization using intralipid as substrate at 3.12 uM preincubated for 10 mins with human recombinant ANGPTL4 followed by substrate addition measured after 45 mins relative to control. The method in brief: as §3

Data set [7] concerns the target T4, Lipoprotein lipase (Bos taurus). As to the kind of experiment: Induction of bovine LPL stabilization using intralipid as substrate at 25 uM preincubated for 10 mins with human recombinant ANGPTL4 followed by substrate addition measured after 45 mins relative to control. The method in brief:
as §3

The target is the same in data set [8]. The data set is described as follows: Induction of bovine LPL stabilization using intralipid as substrate at 12.5 uM preincubated for 10 mins with human recombinant ANGPTL4 followed by substrate addition measured after 45 mins relative to control. The procedure, abridged:
as §3

Data set [9] is described as follows: Efflux ratio of apparent permeability from basolateral to apical over apical to basolateral side in human Caco2 cells at 10 uM after 15 to 60 mins. It is filed as ADME, cell-based. Conditions: Caco-2.
A short description of data set [10]: Half life in human hepatocytes at 1 uM. The data set is classed as ADME, cell-based, Hepatocyte. The procedure, abridged:
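Freshly isolated human hepatocytes (0.5 x 10⁶ cells/ml) in Williams medium E with compound at 1 μM. Reaction started by adding cells. Sampled at 0, 10, 30 and 60 min in duplicate, quenched with acetonitrile containing warfarin, then LC-MS/MS.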

A word on the EC50: it is the concentration needed to bring the measured effect to its halfway point. The term half-life denotes the time needed for the level to fall by half in the phase considered. A low value points to rapid decline. One may read the efflux ratio as the permeability from basolateral to apical divided by that in the opposite direction, in the common usage. On to `Cc1ccc(NC(=O)c2cc(-n3cc4ccc(C(=O)O)cc4n3)ccc2N2CCCCC2)cc1`, for which the microsomal CLint at 1 µM in data set [1] is less than 17 µL/min/mg. Further, the EC50 in data set [2] is more than 100 µM; on Bile acid receptor it was more than 100 µM; on Lipoprotein lipase, 6 µM. The half-life at 1 µM in data set [3] was more than 1.33 h; in data set [10] it was more than 2 h. Also, the Fu in data set [4] is listed as less than 0.01%. For the same molecule, the solubility kinetic at 2 h in data set [5] is less than 2 µM. Besides, in data set [6], the outcome was inactive. Also, the Activity came out at 97% in data set [7] and 75.6% in data set [8]. Further, in [9], the efflux ratio at 10 µM came out at 1.4.

Source of the values: ChEMBL document CHEMBL3745639, “Structure-activity relationships for lipoprotein lipase agonists that lower plasma triglycerides in vivo” (Eur J Med Chem, 2015).
